Laboratory results from ChEMBL document CHEMBL4373711, “Development of 3,5-Dinitrophenyl-Containing 1,2,4-Triazoles and Their Trifluoromethyl Analogues as Highly Efficient Antitubercular Agents Inhibiting Decaprenylphosphoryl-β-d-ribofuranose 2'-Oxidase” (J Med Chem, 2019).
Values after ≈ are worked out from the molar mass of the structure shown. Active and inactive are the calls of the source. No cut-off for these calls is given here.

Assays:
Mycobacterium kansasii [1] = test: Antimycobacterial activity against Mycobacterium kansasii CNCTC My 235/80 after 14 days; assay type: functional; conditions: CNCTC My 235/80, 336 h
Method in brief: (§1)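 Microdilution in Šula's semisynthetic medium; compounds in DMSO at 32–0.03 µM. Inoculum from 1.0 McFarland suspension diluted 10-4. […] Isoniazid and rifampicin as reference drugs.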

Mycobacterium avium [2] = test: Antimycobacterial activity against Mycobacterium avium CNCTC My 330/88 after 14 days; assay type: functional; conditions: CNCTC My 330/88, 336 h
Method in brief: (§2)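 M. avium was tested by microdilution in Šula's semisynthetic medium, with compounds dissolved in DMSO and serially diluted from 1000 down to 1. Inoculum was a 1.0 McFarland suspension diluted 10-5. Plates were incubated at 37 °C and read at 14 and 21 days. […] Isoniazid and rifampicin served as standards.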

[3] = system: Mycobacterium tuberculosis; test: Antimycobacterial activity against Mycobacterium tuberculosis H37Rv CNCTC My 331/88 after 14 days; assay type: functional; conditions: H37Rv CNCTC My 331/88, 336 h
Method in brief: (§3)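 M. tuberculosis strains (H37Rv and clinical MDR/XDR isolates) tested by microdilution in Šula's semisynthetic medium. Compounds were dissolved in DMSO and tested at 32 to 0.03 µM in twofold steps. Inoculum was a 1.0 McFarland suspension diluted 10-3. Plates were incubated at 37 °C and read at 14 and 21 days.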

Mycobacterium avium [4] = test: Antimycobacterial activity against Mycobacterium avium CNCTC My 330/88 after 21 days; assay type: functional; conditions: CNCTC My 330/88, 504 h; method in brief: as §2
[5] = system: Mycobacterium tuberculosis; test: Antimycobacterial activity against Mycobacterium tuberculosis H37Rv CNCTC My 331/88 after 21 days; assay type: functional; conditions: H37Rv CNCTC My 331/88, 504 h; method in brief: as §3
Mycobacterium kansasii [6] = test: Antimycobacterial activity against Mycobacterium kansasii 6509/96 after 21 days; assay type: functional; conditions: 6509/96, 504 h; method in brief: as §1
Mycobacterium kansasii [7] = test: Antimycobacterial activity against Mycobacterium kansasii CNCTC My 235/80 after 7 days; assay type: functional; conditions: CNCTC My 235/80, 168 h; method in brief: as §1
Mycobacterium kansasii [8] = test: Antimycobacterial activity against Mycobacterium kansasii 6509/96 after 14 days; assay type: functional; conditions: 6509/96, 336 h; method in brief: as §1
Mycobacterium kansasii [9] = test: Antimycobacterial activity against Mycobacterium kansasii 6509/96 after 7 days; assay type: functional; conditions: 6509/96, 168 h; method in brief: as §1
Mycobacterium kansasii [10] = test: Antimycobacterial activity against Mycobacterium kansasii CNCTC My 235/80 after 21 days; assay type: functional; conditions: CNCTC My 235/80, 504 h; method in brief: as §1
Staphylococcus aureus [11] = test: Antibacterial activity against Staphylococcus aureus subsp. aureus ATCC 29213 CCM 4223 at highest concentration measured after 24 to 48 hrs by alamar blue dye based broth microdilution assay; assay type: functional, organism-based
Pichia kudriavzevii = test: Antifungal activity against Candida krusei ATCC 6258 CCM8271 at highest concentration measured after 24 to 48 hrs by alamar blue dye based broth microdilution assay; assay type: functional, organism-based
Escherichia coli = test: Antibacterial activity against Escherichia coli ATCC 25922 CCM 3954 at highest concentration measured after 24 to 48 hrs by alamar blue dye based broth microdilution assay; assay type: functional, organism-based
Pseudomonas aeruginosa = test: Antibacterial activity against Pseudomonas aeruginosa ATCC 27853 CCM 3955 at highest concentration measured after 24 to 48 hrs by alamar blue dye based broth microdilution assay; assay type: functional, organism-based
Candida tropicalis = test: Antifungal activity against Candida tropicalis ATCC 750 CCM 8264 at highest concentration measured after 24 to 48 hrs by alamar blue dye based broth microdilution assay; assay type: functional, organism-based
Candida parapsilosis = test: Antifungal activity against Candida parapsilosis ATCC 22019 CCM 8260 at highest concentration measured after 24 to 48 hrs by alamar blue dye based broth microdilution assay; assay type: functional, organism-based
Aspergillus flavus = test: Antifungal activity against Aspergillus flavus CCM 8363 at highest concentration measured after 24 to 48 hrs by alamar blue dye based broth microdilution assay; assay type: functional, organism-based
Klebsiella pneumoniae = test: Antibacterial activity against Klebsiella pneumoniae at highest concentration measured after 24 to 48 hrs by alamar blue dye based broth microdilution assay; assay type: functional, organism-based
Staphylococcus aureus [12] = test: Antibacterial activity against methicillin-resistant Staphylococcus aureus subsp. aureus ATCC 43300 CCM 4750 at highest concentration measured after 24 to 48 hrs by alamar blue dye based broth microdilution assay; assay type: functional, organism-based
Enterococcus faecalis = test: Antibacterial activity against Enterococcus faecalis ATCC 29212 CCM 4224 at highest concentration measured after 24 to 48 hrs by alamar blue dye based broth microdilution assay; assay type: functional, organism-based
Aspergillus fumigatus = test: Antifungal activity against Aspergillus fumigatus ATCC 204305 at highest concentration measured after 24 to 48 hrs by alamar blue dye based broth microdilution assay; assay type: functional, organism-based
[13] = system: Trichophyton interdigitale; test: Antifungal activity against Trichophyton interdigitale ATCC 9533 CCM 8377 at highest concentration measured after 72 to 120 hrs by alamar blue dye based broth microdilution assay; assay type: functional
[14] = system: Staphylococcus epidermidis; test: Antibacterial activity against Staphylococcus epidermidis at highest concentration measured after 24 to 48 hrs by alamar blue dye based broth microdilution assay; assay type: functional, organism-based
Serratia marcescens = test: Antibacterial activity against Serratia marcescens at highest concentration measured after 24 to 48 hrs by alamar blue dye based broth microdilution assay; assay type: functional, organism-based
Candida albicans = test: Antifungal activity against Candida albicans ATCC 24433 CCM 8320 at highest concentration measured after 24 to 48 hrs by alamar blue dye based broth microdilution assay; assay type: functional, organism-based
Lichtheimia corymbifera = test: Antifungal activity against Lichtheimia corymbifera CCM 8077 at highest concentration measured after 24 to 48 hrs by alamar blue dye based broth microdilution assay; assay type: functional, organism-based

Row | SMILES | MIC99 (Mycobacterium kansasii [1]) [µM] | MIC99 (Mycobacterium avium [2]) [µM] | MIC99 [3] [µM] | MIC99 (Mycobacterium avium [4]) [µM] | MIC99 [5] [µM] | MIC99 (Mycobacterium kansasii [6]) [µM] | MIC99 (Mycobacterium kansasii [7]) [µM] | MIC99 (Mycobacterium kansasii [8]) [µM] | MIC99 (Mycobacterium kansasii [9]) [µM] | MIC99 (Mycobacterium kansasii [10]) [µM] | other results
1 | Cc1ccc(-c2nnc(SCc3cc([N+](=O)[O-])cc([N+](=O)[O-])c3)n2Cc2ccccc2)cc1 | 4 (≈ 1.85 µg/mL) | 250 (≈ 115 µg/mL) | 4 (≈ 1.85 µg/mL) | 250 (≈ 115 µg/mL) | 4 (≈ 1.85 µg/mL) | 4 (≈ 1.85 µg/mL) | 4 (≈ 1.85 µg/mL) | 4 (≈ 1.85 µg/mL) | 4 (≈ 1.85 µg/mL) | 4 (≈ 1.85 µg/mL) | 
2 | O=[N+]([O-])c1cc(-c2nnc(SCc3ccc(Br)cc3)n2Cc2ccccc2)cc(C(F)(F)F)c1 | 1 (≈ 0.549 µg/mL) | 250 (≈ 137 µg/mL) | 1 (≈ 0.549 µg/mL) | 250 (≈ 137 µg/mL) | 1 (≈ 0.549 µg/mL) | 2 (≈ 1.1 µg/mL) | 0.5 (≈ 0.275 µg/mL) | 1 (≈ 0.549 µg/mL) | 0.5 (≈ 0.275 µg/mL) | 1 (≈ 0.549 µg/mL) | 
3 | O=[N+]([O-])c1cc(CSc2nnc(-c3ccc(Cl)c(Cl)c3)n2Cc2ccccc2)cc([N+](=O)[O-])c1 | 2 (≈ 1.03 µg/mL) | 250 (≈ 129 µg/mL) | 2 (≈ 1.03 µg/mL) | 250 (≈ 129 µg/mL) | 2 (≈ 1.03 µg/mL) | 4 (≈ 2.07 µg/mL) | 1 (≈ 0.516 µg/mL) | 4 (≈ 2.07 µg/mL) | 2 (≈ 1.03 µg/mL) | 2 (≈ 1.03 µg/mL) | 
4 | COc1ccc(-c2nnc(SCc3cc([N+](=O)[O-])cc([N+](=O)[O-])c3)n2Cc2ccccc2)cc1 | 8 (≈ 3.82 µg/mL) | 250 (≈ 119 µg/mL) | 4 (≈ 1.91 µg/mL) | 250 (≈ 119 µg/mL) | 4 (≈ 1.91 µg/mL) | 8 (≈ 3.82 µg/mL) | 4 (≈ 1.91 µg/mL) | 8 (≈ 3.82 µg/mL) | 8 (≈ 3.82 µg/mL) | 8 (≈ 3.82 µg/mL) | Activity (Staphylococcus aureus [11]): inactive; Activity (Pichia kudriavzevii): inactive; Activity (Escherichia coli): inactive; Activity (Pseudomonas aeruginosa): inactive; Activity (Candida tropicalis): inactive; Activity (Candida parapsilosis): inactive; Activity (Aspergillus flavus): inactive; Activity (Klebsiella pneumoniae): inactive; Activity (Staphylococcus aureus [12]): inactive; Activity (Enterococcus faecalis): inactive; Activity (Aspergillus fumigatus): inactive; Activity [13]: inactive; Activity [14]: inactive; Activity (Serratia marcescens): inactive; Activity (Candida albicans): inactive; Activity (Lichtheimia corymbifera): inactive
5 | O=[N+]([O-])c1cc(CSc2nnc(-c3ccccc3)[nH]2)cc([N+](=O)[O-])c1 | 8 (≈ 2.86 µg/mL) | 62 (≈ 22.2 µg/mL) | 2 (≈ 0.715 µg/mL) | 125 (≈ 44.7 µg/mL) | 4 (≈ 1.43 µg/mL) | 16 (≈ 5.72 µg/mL) | 4 (≈ 1.43 µg/mL) | 8 (≈ 2.86 µg/mL) | 4 (≈ 1.43 µg/mL) | 8 (≈ 2.86 µg/mL) | 
6 | CCCCCCCCSc1nnc(-c2cc([N+](=O)[O-])cc(C(F)(F)F)c2)n1Cc1ccccc1 | 2 (≈ 0.985 µg/mL) | 250 (≈ 123 µg/mL) | 2 (≈ 0.985 µg/mL) | 250 (≈ 123 µg/mL) | 2 (≈ 0.985 µg/mL) |  | 1 (≈ 0.493 µg/mL) |  |  | 2 (≈ 0.985 µg/mL) | 
7 | CCNC(=S)NNC(=O)c1cc([N+](=O)[O-])cc([N+](=O)[O-])c1 | > 32 | 1000 (≈ 313 µg/mL) | > 32 | 1000 (≈ 313 µg/mL) | > 32 | > 32 | > 32 | > 32 | > 32 | > 32 | 
8 | NNC(=O)c1ccncc1 [ISONIAZID] | > 250 | > 250 |  | > 250 |  | 4 (≈ 0.549 µg/mL) | > 250 | 4 (≈ 0.549 µg/mL) | 2 (≈ 0.274 µg/mL) | > 250 | 
9 | O=C(NNC(=S)NCc1ccc(Cl)cc1Cl)c1cc([N+](=O)[O-])cc([N+](=O)[O-])c1 | 16 (≈ 7.11 µg/mL) | 16 (≈ 7.11 µg/mL) | 8 (≈ 3.55 µg/mL) | 32 (≈ 14.2 µg/mL) | 8 (≈ 3.55 µg/mL) | 16 (≈ 7.11 µg/mL) | 16 (≈ 7.11 µg/mL) | 16 (≈ 7.11 µg/mL) | 16 (≈ 7.11 µg/mL) | 16 (≈ 7.11 µg/mL) | 
